What was measured:
CYP1A genes = details: HepaRG cells; cited from earlier work
MTT cytotoxicity, HepaRG = assay type: cell-based, human; details: human, HepaRG cells (differentiated)
MTT cytotoxicity, HepG2 = assay type: cell-based; details: human, HepG2 cells
[1] = target: T1, human aryl hydrocarbon receptor (AhR) (Homo sapiens, UniProt P35869); details: HepG2-AhR Lucia cells
T1 sequence (P35869 11-848): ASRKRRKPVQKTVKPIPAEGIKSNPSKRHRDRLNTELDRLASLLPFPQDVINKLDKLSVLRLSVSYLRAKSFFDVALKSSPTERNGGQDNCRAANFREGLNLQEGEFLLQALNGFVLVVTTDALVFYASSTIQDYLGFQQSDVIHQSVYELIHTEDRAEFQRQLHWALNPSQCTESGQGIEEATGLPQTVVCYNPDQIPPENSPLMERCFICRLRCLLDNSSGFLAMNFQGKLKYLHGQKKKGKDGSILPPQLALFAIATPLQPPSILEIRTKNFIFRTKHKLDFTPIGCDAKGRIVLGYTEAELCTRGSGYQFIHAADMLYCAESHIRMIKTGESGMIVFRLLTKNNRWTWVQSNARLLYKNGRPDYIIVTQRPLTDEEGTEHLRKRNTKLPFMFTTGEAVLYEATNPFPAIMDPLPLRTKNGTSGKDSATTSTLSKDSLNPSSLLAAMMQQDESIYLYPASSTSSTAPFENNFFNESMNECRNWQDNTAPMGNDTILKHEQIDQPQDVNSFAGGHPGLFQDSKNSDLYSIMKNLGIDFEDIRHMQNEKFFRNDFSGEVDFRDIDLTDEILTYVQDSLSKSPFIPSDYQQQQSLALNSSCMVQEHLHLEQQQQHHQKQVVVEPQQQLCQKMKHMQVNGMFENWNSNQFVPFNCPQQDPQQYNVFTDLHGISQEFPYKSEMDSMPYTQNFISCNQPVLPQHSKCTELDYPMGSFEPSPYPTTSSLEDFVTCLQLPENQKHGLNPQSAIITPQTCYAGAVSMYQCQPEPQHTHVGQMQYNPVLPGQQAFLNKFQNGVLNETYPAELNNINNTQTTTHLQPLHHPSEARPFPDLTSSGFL

[2] = target: T1, human aryl hydrocarbon receptor (AhR); test: cell-based
MTT cytotoxicity, MRC-5 = assay type: cell-based; details: human, MRC-5 cells
goats = details: oral, 0.16 g/kg body weight, within 4–24 h; cited from earlier work
MTT cytotoxicity, T47D = assay type: cell-based; details: human, T47D cells
Caco-2 cells [3] = test: Cell proliferation and migration; assay type: cell-based, human; details: for proliferation speed compared to control (100 %): Caco-2, 1 µM, 24 h; for effect on cell proliferation rate vs media control: Caco-2, 10 µM, p < 0.05; for effect on growth and proliferation vs media control: Caco-2, any tested concentration (0.1, 1, 10 µM)
Method in brief: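 Cells were seeded at 100,000 cells/mL in 48-well plates and grown to 90–100 % confluence. Each monolayer was scratched with a pipette tip. Medium was then replaced with exposure medium containing 0.1, 1 or 10 µM test compound; cytochalasin D (1 mM) was the positive control. Wells were imaged by automated phase-contrast microscopy every 30 min for 24 h. Read-outs were cell-free area (mm2) and proliferation rate relative to media control (n = 8–16; one-way ANOVA, Dunnett's).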

MTT cytotoxicity, MSC = assay type: cell-based, human; details: human, adipose-derived mesenchymal stem cells (MSC)
MTT cytotoxicity, Caco-2 = assay type: cell-based; details: human, Caco-2 cells
Caco-2 cells [4] = details: cited from earlier work
MRC-5 cells = details: MRC-5, 30 µg/mL, exposure duration not specified; ref Yap et al. 52; cited from earlier work
V79 379 A cells = details: 0.1 mM, 2-hour exposure; cited from earlier work
MCF-7 cells = details: MCF-7, 100 µM; cited from earlier work
Caco-2 cells [5] = details: Caco-2, 500–1000 µM, 72-hour exposure; ref Tomii et al. 31; cited from earlier work
[6] = tested on: adipose-derived mesenchymal stem cells (MSC); test: MTT cytotoxicity, MSC; assay type: cell-based, human; details: MSC, 24 h exposure, MTT, average ± SD
HepaRG cells = test: MTT cytotoxicity, HepaRG; assay type: cell-based, human; details: HepaRG, 24 h exposure, MTT, average ± SD
[7] = Indole derivatives quantification in cell media; assay type: physicochemical; details: after 24 h of incubation
Method in brief: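 Test compounds in cell media were measured by reversed-phase HPLC with fluorescence detection on a C18 column (2.2 µm, 150 × 2.1 mm) at 30 °C. A binary gradient ran from 50 mM KH2PO4 (pH 3.3) to that buffer/acetonitrile 700:300. Excitation was 270 nm and emission 350 nm. Compounds were identified by co-chromatography with authentic standards and quantified by peak area.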

[8] = tested on: V79–4 Chinese hamster fibroblasts; details: V79–4, 300 µM; cited from earlier work

AhR agonist character [1]	EC50 [2] [nM]	Compound	EC50 at 24 h (MTT cytotoxicity, HepaRG) [nM]	EC50 at 24 h (MTT cytotoxicity, HepG2) [nM]	EC50 at 24 h (MTT cytotoxicity, MRC-5) [nM]	EC50 at 24 h (MTT cytotoxicity, T47D) [nM]	effect on cell proliferation rate vs media control (Caco-2 cells [3])	EC50 at 24 h (MTT cytotoxicity, MSC) [nM]	EC50 at 24 h (MTT cytotoxicity, Caco-2) [nM]	other results
–	–	Cn1ccc2ccccc21 [1-MI]	–	–	–	–	–	–	–	induction of CYP1A genes, % of the level of TCDD (CYP1A genes): about 50%
partial agonists	1400	Cc1c[nH]c2ccccc12 [3-MI, 3-methylindole]	66400 ± 21800	> 100000	21900 ± 8060	> 100000	significant reduction in cell proliferation rates	330 ± 100	> 100000	induction of CYP1A genes, % of the level of TCDD (CYP1A genes): about 50%; pulmonary toxicity findings (goats): severe pulmonary edema, denuded bronchioles, and necrotic alveolar cells; effect on cell proliferation vs media control (Caco-2 cells [3]; Caco-2, 0.1 µM): significant decrease in proliferation; proliferation speed compared to control (100 %) (Caco-2 cells [3]): 68.2 ± 7.4%
–	–	Cc1cccc2[nH]ccc12 [4-MI]	–	–	–	–	–	–	–	induction of CYP1A gene expression (CYP1A genes): comparable to TCDD
–	–	Cc1ccc2cc[nH]c2c1 [6-MI]	–	–	–	–	–	–	–	induction of CYP1A gene expression (CYP1A genes): comparable to TCDD
partial agonists	–	O=c1cc(-c2ccccc2)oc2ccc3ccccc3c12 [BNF, β-naphthoflavone, reference compound]	–	–	–	–	–	–	–	–
strong agonists	40	O=Cc1c[nH]c2ccccc12 [I3A, indole-3-aldehyde]	1980 ± 730	> 100000	49800 ± 14500	> 100000	significant reduction in cell proliferation rates	1870 ± 830	> 100000	reduction in cell viability (Caco-2 cells [4]; Caco-2, 160 µM, ref Liu et al. 30): 89.6%; proliferation speed compared to control (100 %) (Caco-2 cells [3]): 71.3 ± 5.1%
strong agonists	880	O=C(O)c1c[nH]c2ccccc12 [I3CA, indole-3-carboxylic acid]	53000 ± 12100	> 100000	520 ± 80	> 100000	significant reduction in cell proliferation rates	640 ± 310	> 100000	–
–	–	O=C(O)Cc1c[nH]c2ccccc12 [IAA, indole-3-acetic acid]	2210 ± 320	> 100000	2550 ± 1950	1680 ± 460	–	> 100000	520 ± 120	cytotoxic effects (MRC-5 cells): no cytotoxic effects; cytotoxic response (V79 379 A cells): did not show a cytotoxic response; cytotoxicity (MCF-7 cells): did not show cytotoxicity; effect on cell count and cytotoxicity (LDH assay) (Caco-2 cells [5]): reduced Caco-2 cell count without causing cytotoxicity; effect on growth and proliferation vs media control (Caco-2 cells [3]): no significant differences; Cytotoxic evaluation (EC50) [6]: did not show toxicity
strong agonists	110	O=C(O)CCc1c[nH]c2ccccc12 [IPA, indole-3-propionic acid]	> 100000	> 100000	910 ± 100	2020 ± 130	–	400 ± 140	> 100000	Cytotoxic evaluation (EC50) (HepaRG cells): no sensitivity; effect on growth and proliferation vs media control (Caco-2 cells [3]): no significant differences
weak AhR ligand	32100	c1ccc2[nH]ccc2c1 [Indole, indole]	> 100000	> 100000	> 100000	> 100000	significant reduction in cell proliferation rates	> 100000	> 100000	concentration inducing toxic effects (Caco-2 cells [4]; Caco-2): 5000 µM; recovery rate in cell media (actual vs nominal concentration) [7]: exceeding 100%
–	–	O=Cc1ccc2cc[nH]c2c1 [indole-6-carboxaldehyde]	–	–	–	–	–	–	–	toxicity [8]: no toxicity

Compound	AhR agonist character [1]	EC50 [2] [nM]	EC50 at 24 h (MTT cytotoxicity, HepaRG) [nM]	EC50 at 24 h (MTT cytotoxicity, HepG2) [nM]	EC50 at 24 h (MTT cytotoxicity, MRC-5) [nM]	EC50 at 24 h (MTT cytotoxicity, T47D) [nM]	effect on cell proliferation rate vs media control (Caco-2 cells [3])	EC50 at 24 h (MTT cytotoxicity, MSC) [nM]	EC50 at 24 h (MTT cytotoxicity, Caco-2) [nM]	other results
c1ccc2c(c1)cc1ccc3cccc4ccc2c1c34 [BaP, benzo[a]pyrene, reference compound]	partial agonists	–	–	–	–	–	–	–	–	–
Clc1cc2c(cc1Cl)Oc1cc(Cl)c(Cl)cc1O2 [TCDD, 2,3,7,8-tetrachlorodibenzo-p-dioxin, reference compound]	–	0.3 to 2.3	–	–	–	–	–	–	–	–
